Experiments:
[1] = target: T1, GABA transporter 4 (Mus musculus, UniProt P31650); test: Inhibition of mouse GAT4 expressed in HEK293 cells assessed as reduction in [3H]GABA uptake preincubated for 25 mins followed by [3H]GABA addition measured after 4 mins by liquid scintillation counting analysis; type: cell-based
T1 sequence (P31650 whole entry): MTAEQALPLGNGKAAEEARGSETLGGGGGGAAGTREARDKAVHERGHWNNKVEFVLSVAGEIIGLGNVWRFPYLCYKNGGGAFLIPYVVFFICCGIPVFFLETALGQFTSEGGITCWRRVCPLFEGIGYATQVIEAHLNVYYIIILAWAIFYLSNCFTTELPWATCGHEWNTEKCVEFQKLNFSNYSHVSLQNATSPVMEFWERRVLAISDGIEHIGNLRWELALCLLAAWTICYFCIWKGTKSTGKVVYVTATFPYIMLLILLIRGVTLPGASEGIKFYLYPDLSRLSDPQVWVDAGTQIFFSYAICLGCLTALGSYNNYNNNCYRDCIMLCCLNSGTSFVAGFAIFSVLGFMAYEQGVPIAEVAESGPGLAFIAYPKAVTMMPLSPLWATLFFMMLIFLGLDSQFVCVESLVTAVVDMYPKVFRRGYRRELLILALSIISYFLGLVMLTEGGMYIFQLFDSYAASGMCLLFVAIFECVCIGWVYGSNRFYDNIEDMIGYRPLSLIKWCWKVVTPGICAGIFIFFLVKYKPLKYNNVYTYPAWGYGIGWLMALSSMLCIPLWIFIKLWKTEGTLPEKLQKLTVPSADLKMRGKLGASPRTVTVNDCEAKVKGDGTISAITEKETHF
Method in brief: (§1)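 HEK293 cells stably expressing the mouse GAT subtype (about 200000 cells) preincubated with compound for 25 min at 25 °C in the dark with shaking. Then 8 nM [3H]GABA plus 32 nM unlabeled GABA (final) added for 4 min. Stopped by filtration; filter radioactivity by scintillation counting. Photoisomerized 10 mM DMSO-d6 stocks (photostationary state, Z/E ratio by 1H NMR) diluted protected from light; non-irradiated stock tested in parallel.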

[2] = target: T2, Sodium- and chloride-dependent GABA transporter 1 (Mus musculus, UniProt P31648); test: Inhibition of mouse GAT1 expressed in HEK293 cells assessed as reduction in [3H]GABA uptake preincubated for 25 mins followed by [3H]GABA addition measured after 4 mins by liquid scintillation counting analysis; type: cell-based; method in brief: as §1
[3] = target: T2, Sodium- and chloride-dependent GABA transporter 1; test: Inhibition of mouse GAT1 expressed in HEK293 cells assessed as reduction in [3H]GABA uptake; type: cell-based
[4] = target: Sodium- and chloride-dependent GABA transporter 1 (Mus musculus) (UniProt P31648); test: Inhibition of GAT1 in C57BL/6N mouse dentate gyrus granule cells assessed as induction of tonic GABAA receptor-mediated current response by measuring shift in holding current amplitude at 10 uM by Whole cell voltage-clamp method
Method in brief: (§2)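 Acute 350 μm coronal dorsal hippocampal slices from mice, recovered 30 min at 34 °C then ≥30 min at room temperature in carbogenated saline (pH 7.4). Superfused at room temperature with NBQX 5 μM, APV 50 μM, CGP 55845 5 μM. Granule cell whole-cell voltage clamp at −70 mV. Compound bath-applied; activated form made by 340 nm UV for 10 min on 10 mM stock just before addition; bicuculline methiodide 20 μM.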

[5] = target: T2, Sodium- and chloride-dependent GABA transporter 1; test: (§3) Inhibition of mouse GAT1 expressed in HEK293 cells assessed as reduction in [3H]GABA uptake preincubated cells with photoirradiated compound for 25 mins followed by [3H]GABA addition measured after 4 mins by liquid scintillation counting method; type: cell-based; method in brief: as §1
[6] = Half life of thermal relaxation of compound in pH 7.4 DMSO-d6/phosphate-buffer using photoirradiated compound at 10 uM incubated in dark by UV/vis-spectroscopy; type: physicochemical; conditions: pH 7.4, 10 µM
[7] = Half life of thermal relaxation of compound in pH 7.4 DMSO-d6/phosphate-buffer using photoirradiated compound at 25 uM incubated in dark by UV/vis-spectroscopy; type: physicochemical; conditions: pH 7.4, 25 µM
[8] = Half life of thermal relaxation of compound in pH 7.4 DMSO-d6/phosphate-buffer using photoirradiated compound at 20 uM incubated in dark by UV/vis-spectroscopy; type: physicochemical; conditions: pH 7.4, 20 µM
[9] = Half life of thermal relaxation of compound in pH 7.4 DMSO-d6/phosphate-buffer using photoirradiated compound at 50 uM incubated in dark by UV/vis-spectroscopy; type: physicochemical; conditions: pH 7.4, 50 µM
[10] = Half life of thermal relaxation of compound in DMSO-d6 using photoirradiated compound by 1H NMR method; type: physicochemical
Method in brief: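 Irradiated to photostationary state as 10 mM stock in DMSO-d6 (1 mL, within 10 min); 1H NMR spectra recorded starting immediately after irradiation. Z/E fraction α from spectra plotted against time, fit to a single exponential to give half-life; 25 °C.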

[11] = target: T2, Sodium- and chloride-dependent GABA transporter 1; test: Inhibition of mouse GAT1 assessed as reduction in GABA uptake using photoirradiated compound
Method in brief: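 A 10 mM DMSO-d6 stock was irradiated to its photostationary state: 350 nm Rayonet for diphenyldiazenes, 375 nm LED for naphthylphenyldiazenes. (Z)/(E) ratio was checked by 1H NMR, and dilutions were made protected from light. mGAT1-HEK293 cells were preincubated 25 min at 25 °C in the dark, then given 4 min uptake of 8 nM [3H]GABA plus 32 nM GABA. Filtration and scintillation counting gave pIC50.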

[12] = target: T2, Sodium- and chloride-dependent GABA transporter 1; test: Inhibition of mouse GAT1 assessed as reduction in GABA uptake
[13] = target: T3, GABA transporter 4 (Mus musculus) (UniProt P31650); test: as §3, with “GAT4” for “GAT1”, “uptake by measuring remaining [3H]GABA uptake levels” for “uptake”, “compound at 100 uM” for “compound”, “method relative to control” for “method”; type: cell-based
T3 sequence (whole entry): T1 sequence (P31650 whole entry)

[14] = target: Sodium- and chloride-dependent GABA transporter 1 (Mus musculus) (UniProt P31648); test: (§4) Inhibition of GAT1 in C57BL/6N mouse dentate gyrus granule cells assessed as induction of tonic GABAA receptor-mediated current response by measuring shift in holding current amplitude using UV-activated compound at 10 uM by Whole cell voltage-clamp method; method in brief: as §2
[15] = target: Sodium- and chloride-dependent GABA transporter 1 (Mus musculus) (UniProt P31648); test: as §4, with “uM in presence of GABAA receptor blocker bicuculline methiodide” for “uM”; method in brief: as §2
[16] = test system: GABA transporter 2, Slc6a13 (Mus musculus); test: Inhibition of mouse GAT3 expressed in HEK293 cells assessed as reduction in [3H]GABA uptake by measuring remaining [3H]GABA uptake levels preincubated cells with photoirradiated compound at 100 uM for 25 mins followed by [3H]GABA addition measured after 4 mins by liquid scintillation counting …
[17] = test system: betaine/GABA transporter BGT1, Slc6a12 (Mus musculus); test: Inhibition of mouse GAT2 expressed in HEK293 cells assessed as reduction in [3H]GABA uptake by measuring remaining [3H]GABA uptake levels preincubated cells with photoirradiated compound at 100 uM for 25 mins followed by [3H]GABA addition measured after 4 mins by liquid scintillation counting …

| SMILES | IC50 [2] | IC50 [5] | other results |
| --- | --- | --- | --- |
| O=C(O)[C@@H]1CCCN(CCC#Cc2ccc(/N=N/c3ccccc3)cc2)C1 | 0.417 µM | – | IC50 [1]: 10 to 100 µM |
| O=C(O)C1CCCN(CC/C=C/c2cccc(/N=N/c3ccccc3)c2)C1 (stereo unspecified) | 38 µM | – | – |
| O=C(O)C1CCCN(CCC/C=C/c2cccc(/N=N/c3ccccc3)c2)C1 (stereo unspecified) | 38 µM | – | – |
| O=C(O)C1CCCN(CCC/C=C/c2ccc(/N=N/c3ccccc3)cc2)C1 (stereo unspecified) | 5.75 µM | – | – |
| O=C(O)C1CCCN(CCC#Cc2ccc(/N=N/c3ccccc3)cc2)C1 (stereo unspecified) | 0.646 µM | – | – |
| O=C(O)C1CCCN(CCC#Cc2cccc(/N=N/c3ccccc3)c2)C1 (stereo unspecified) | 32.4 µM | – | – |
| O=C(O)C1CCCN(CC/C=C/c2ccc(/N=N/c3cccc4ccccc34)cc2)C1 (stereo unspecified) | 8.71 µM | – | – |
| O=C(O)C1CCCN(CC/C=C/c2ccccc2-c2ccccc2)C1 (stereo unspecified) | – | – | IC50 [3]: 0.162 µM |
| O=C(O)[C@@H]1CCCN(CCC#Cc2cccc(/N=N/c3cccc4ccccc34)c2)C1 | 4.27 µM | – | IC50 [1]: 10 to 100 µM |
| O=C(O)C1CCCN(CCCC#Cc2cccc(/N=N/c3cccc4ccccc34)c2)C1 (stereo unspecified) | 12.3 µM | – | – |
| O=C(O)C1CCCN(CCC/C=C/c2cccc(/N=N/c3cccc4ccccc34)c2)C1 (stereo unspecified) | 19.5 µM | – | – |
| O=C(O)C1CCCN(CCCC#Cc2cccc(/N=N/c3ccccc3)c2)C1 (stereo unspecified) | 14.5 µM | – | – |
| O=C(O)C1CCCN(CCC/C=C/c2ccc(/N=N/c3cccc4ccccc34)cc2)C1 (stereo unspecified) | 6.46 µM | – | – |
| O=C(O)C1CCCN(CCCC#Cc2ccc(/N=N/c3cccc4ccccc34)cc2)C1 (stereo unspecified) | 3.02 µM | – | – |
| O=C(O)[C@@H]1CCCN(CCC#Cc2ccc(/N=N/c3cccc4ccccc34)cc2)C1 | 0.0977 µM | – | IC50 [1]: 10 to 100 µM |
| O=C(O)C1CCCN(CCC#Cc2cccc(/N=N/c3cccc4ccccc34)c2)C1 (stereo unspecified) | 6.46 µM | – | – |
| O=C(O)C1CCCN(CCC#Cc2ccccc2-c2ccccc2)C1 (stereo unspecified) | – | – | IC50 [3]: 0.1 µM |
| O=C(O)C1CCCN(CCCC#Cc2ccc(/N=N/c3ccccc3)cc2)C1 (stereo unspecified) | 7.59 µM | – | – |
| O=C(O)C1CCCN(CC/C=C/c2ccc(/N=N/c3ccccc3)cc2)C1 (stereo unspecified) | 10 µM | – | – |
| O=C(O)C1CCCN(CCC#Cc2ccc(/N=N/c3cccc4ccccc34)cc2)C1 (stereo unspecified) | 0.126 µM | – | – |
| O=C(O)[C@@H]1CCCN(CCC#Cc2cccc(/N=N/c3ccccc3)c2)C1 | 22.4 µM | – | IC50 [1]: 10 to 100 µM; Activity [4]: -0.22 pA |
| O=C(O)C1CCCN(CC/C=C/c2cccc(/N=N/c3cccc4ccccc34)c2)C1 (stereo unspecified) | 12.3 µM | – | – |

| SMILES | IC50 [2] | IC50 [5] | other results |
| --- | --- | --- | --- |
| O=C(O)C1CCCN(CCCC#Cc2ccc(N=Nc3cccc4ccccc34)cc2)C1 (mixture of isomers) | – | 4.9 µM | t1/2 [6]: 4.3 h |
| O=C(O)C1CCCN(CCC#Cc2ccc(N=Nc3ccccc3)cc2)C1 (mixture of isomers) | – | 2.57 µM | t1/2 [7]: 115 h |
| O=C(O)C1CCCN(CCCC#Cc2cccc(N=Nc3ccccc3)c2)C1 (mixture of isomers) | – | 4.07 µM | t1/2 [8]: 360 h |
| O=C(O)C1CCCN(CCCC=Cc2ccc(N=Nc3ccccc3)cc2)C1 (mixture of isomers) | – | 23.4 µM | t1/2 [9]: 45.6 h |
| O=C(O)C1CCCN(CCC#Cc2cccc(N=Nc3cccc4ccccc34)c2)C1 (mixture of isomers) | – | 1.95 µM | t1/2 [8]: 18 h |
| O=C(O)C1CCCN(CCCC=Cc2cccc(N=Nc3ccccc3)c2)C1 (mixture of isomers) | – | 25.1 µM | t1/2 [8]: 288 h |
| O=C(O)C1CCCN(CCCC#Cc2ccc(N=Nc3ccccc3)cc2)C1 (mixture of isomers) | – | 25.7 µM | t1/2 [7]: 163 h |
| O=C(O)C1CCCN(CCC#Cc2cccc(N=Nc3ccccc3)c2)C1 (mixture of isomers) | – | 0.891 µM | t1/2 [9]: 528 h; t1/2 [10]: 360 h |
| O=C(O)C1CCCN(CCC=Cc2cccc(N=Nc3cccc4ccccc34)c2)C1 (mixture of isomers) | – | 5.89 µM | t1/2 [8]: 22 h |
| O=C(O)C1CCCN(CCC#Cc2ccc(N=Nc3cccc4ccccc34)cc2)C1 (mixture of isomers) | – | 0.229 µM | t1/2 [6]: 3.4 h |
| O=C(O)[C@@H]1CCCN(CCOCCc2cccc(N=Nc3cccc4ccccc34)c2)C1 (mixture of isomers) | – | – | IC50 [11]: 1.66 µM; IC50 [12]: 0.407 µM |
| O=C(O)[C@@H]1CCCN(CCC#Cc2cccc(N=Nc3ccccc3)c2)C1 (mixture of isomers) | – | 0.417 µM | Activity [13]: 57%; Activity [14]: -25.3 pA; Activity [15]: -1.84 pA; Activity [16]: 60%; Activity [17]: 76% |
| O=C(O)[C@@H]1CCCN(CCC#Cc2ccc(N=Nc3ccccc3)cc2)C1 (mixture of isomers) | – | 1.45 µM | – |
| O=C(O)[C@@H]1CCCN(CCC#Cc2ccc(N=Nc3cccc4ccccc34)cc2)C1 (mixture of isomers) | – | 0.182 µM | – |
| O=C(O)C1CCCN(CCCC=Cc2ccc(N=Nc3cccc4ccccc34)cc2)C1 (mixture of isomers) | – | 6.17 µM | t1/2 [6]: 1.5 h |
| O=C(O)C1CCCN(CCCC=Cc2cccc(N=Nc3cccc4ccccc34)c2)C1 (mixture of isomers) | – | 10 µM | t1/2 [8]: 11 h |
| O=C(O)C1CCCN(CCC=Cc2ccc(N=Nc3cccc4ccccc34)cc2)C1 (mixture of isomers) | – | 7.41 µM | t1/2 [6]: 1.2 h |
| O=C(O)C1CCCN(CCCC#Cc2cccc(N=Nc3cccc4ccccc34)c2)C1 (mixture of isomers) | – | 13.8 µM | t1/2 [8]: 43.2 h |
| O=C(O)C1CCCN(CCC=Cc2ccc(N=Nc3ccccc3)cc2)C1 (mixture of isomers) | – | 37.2 µM | t1/2 [9]: 26.4 h |
| O=C(O)[C@@H]1CCCN(CCC#Cc2cccc(N=Nc3cccc4ccccc34)c2)C1 (mixture of isomers) | – | 1 µM | – |
| O=C(O)C1CCCN(CCC=Cc2cccc(N=Nc3ccccc3)c2)C1 (mixture of isomers) | – | 4.79 µM | t1/2 [7]: 312 h |
